# Pf Dd2 inh: inhibitors of Plasmodium falciparum Dd2 growth; 94,000 tested, 2.3% active; AID 1159554; activity change, % at 10 µM; P. falciparum Dd2 growth, SYBR Green, 72 h; active compounds read low; in the data active = activity change below about -80%; inconclusive = no clear call, values can overlap the other calls
# KDM4C inh: inhibitors of human demethylase GASC-1 KDM4C. Q9H3R0. GST-KDM4C 2-372, H3K9me3 peptide, LANCE TR-FRET. inhibition, % at 12.5 µM. 96,000 tested, 0.15% active;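 active = mean replicate inhibition above about 25%, with at least 55% of replicates also reaching it, limit read from the data, passing the limit was not always enough; inconclusive = only one of those two conditions met; inactive = neither condition met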
# Target sequence (Q9H3R0 2-372 limits assumed): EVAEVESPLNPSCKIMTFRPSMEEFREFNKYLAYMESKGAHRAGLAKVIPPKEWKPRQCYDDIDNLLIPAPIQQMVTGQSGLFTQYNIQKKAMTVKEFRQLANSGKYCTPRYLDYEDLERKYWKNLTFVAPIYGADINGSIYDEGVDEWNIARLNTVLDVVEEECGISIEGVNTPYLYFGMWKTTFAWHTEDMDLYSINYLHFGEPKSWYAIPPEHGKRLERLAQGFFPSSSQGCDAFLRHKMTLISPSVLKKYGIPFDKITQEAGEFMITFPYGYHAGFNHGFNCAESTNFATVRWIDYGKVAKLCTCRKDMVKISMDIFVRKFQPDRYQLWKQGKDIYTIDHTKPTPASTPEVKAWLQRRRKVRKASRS
#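 System: N-terminal GST-fused human GASC-1 (KDM4C) fragment, residues 2-372 / Amount: 10 nM GST-KDM4C in enzyme reaction / Also added: H3K9me3 peptide with Fe(II)/2OG / Times: 30 min demethylation and 1 h detection at room temperature / Signal: LANCE TR-FRET / Read-out basis: Fall in 671/618 emission ratio as inhibition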
# T cruzi growth-1: blocks T. cruzi growth in NIH3T3 culture; T. cruzi beta-gal in NIH3T3, GalScreen luminescence, 90 h; inhibition, % at 8.34 µM; 77,000 tested, 5.9% active;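 active = mean inhibition above about 93%, with at least 55% of replicates each passing it, limit read from the data, passing the limit was not always enough; inconclusive = only one of those two conditions holds; inactive = neither condition holds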
# IDH1 mut inh: IDH1 R132H (human) inhibition | 70,000 tested, 0.18% active | IDH1 R132H reductase, diaphorase/resazurin fluorescence, 60 min | O75874 | inhibition, % at 10 µM; in the data active = inhibition above about 34%; inconclusive = no clear call, values can overlap the other calls; inactive = below about 11%
# T cruzi growth-2: blocks T. cruzi growth in NIH3T3 host cells; shares compounds with T cruzi growth-1; T. cruzi beta-gal in NIH3T3, GalScreen luminescence, 90 h; inhibition, % at 8.35 µM; 5,600 tested, 72% active;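 active = mean replicate inhibition above about 95% and at least 55% of replicates individually reaching it, limit read from the data; inconclusive = only one of the two criteria is met; inactive = neither criterion is met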
# T cruzi growth-3: inhibitors of T. cruzi proliferation; shares compounds with T cruzi growth-1; T. cruzi beta-gal in NIH3T3, GalScreen luminescence, 90 h; inhibition, % at 2.09 µM; 5,600 tested, 21% active; AID 651740;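 active = mean inhibition above about 95%, with at least 55% of replicates also reaching it, limit read from the data; inconclusive = meets just one of the two conditions; inactive = meets neither condition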
# NIH3T3 tox: kills mouse NIH/3T3 fibroblasts. cytotoxicity (signal decrease), % at 8.35 µM. shares compounds with T cruzi growth-1. NIH/3T3 viability, CellTiter-Glo ATP luminescence, 90 h. 5,600 tested, 14% active;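 active = mean signal decrease across replicates above about 35% based on untreated-well scatter, with enough replicates individually passing, limit read from the data; inconclusive = no rule stated though some were filed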
# NIH3T3 tox 2: kills mouse NIH/3T3 fibroblasts | 5,600 tested, 56% active | shares compounds with T cruzi growth-1 | inhibition, % at 24.9 µM | NIH/3T3 viability, CellTiter-Glo ATP luminescence, 90 h;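 active = mean loss of cell viability signal at or above a set limit, and enough replicates individually reaching it; inconclusive = meets only the mean limit or only the replicate share; inactive = meets neither condition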
# Numbers stand for hits; n = inactive; u = inconclusive; x = no result shown. In the library only some 5.8% were active in any assay of this set; here they are far more common.
SMILES,Pf Dd2 inh,KDM4C inh,T cruzi growth-1,IDH1 mut inh,T cruzi growth-2,T cruzi growth-3,NIH3T3 tox,NIH3T3 tox 2
COc1cccc(-c2ccc([C@@H]3[C@@H](CO)N4CCCCN(C(=O)c5ccc6c(c5)OCO6)C[C@@H]34)cc2)c1,n,n,u,x,104,n,n,56
COc1ccc(Oc2ccc(NC(=O)C(C)N3C(=O)C4C5C=CC(C6CC56)C4C3=O)cc2)cc1 (stereo unspecified),x,x,x,n,x,x,x,x
COC(=O)c1cc(-c2ccccc2)sc1NC(=O)c1cnccn1,x,x,x,n,x,x,x,x
C[C@H]1CCCCO[C@H](CN(C)C(=O)Nc2ccccc2)[C@@H](C)CN([C@@H](C)CO)C(=O)c2cc(NS(=O)(=O)c3ccc(Cl)cc3)ccc2O1,-84,n,u,x,103,n,n,n
CC1CCC2(CC1)Oc1ccccc1C1CC(c3ccco3)=NN12 (stereo unspecified),x,x,x,n,x,x,x,x
CC(O)CNS(=O)(=O)c1cccc([N+](=O)[O-])c1 (stereo unspecified),x,x,x,n,x,x,x,x
C[C@@H]1CCCCO[C@@H](CN(C)S(=O)(=O)c2cccs2)[C@@H](C)CN([C@@H](C)CO)C(=O)c2cc(NC(=O)Nc3ccccc3)ccc2O1,x,n,n,x,x,x,x,x
Cc1ccc(S(=O)(=O)N2C(=O)CCC2C(=O)Nc2cc(C(F)(F)F)ccc2Cl)cc1 (stereo unspecified),x,x,x,n,x,x,x,x
CN1c2ccc(-c3cccc(F)c3)cc2[C@H]2[C@H](CCN2C(=O)CC2CC2)[C@@H]1CO,n,n,98,x,102,n,n,n
C[C@@H]1CN([C@H](C)CO)C(=O)c2cccc(NC(=O)Nc3ccc(C(F)(F)F)cc3)c2O[C@@H]1CN(C)Cc1ccccc1,n,n,n,x,x,x,x,x
CCN(C[C@H]1[C@H](c2ccc(-c3ccccc3)cc2)[C@H](CO)N1C(C)=O)C(C)=O,n,n,106,x,n,n,n,n
Cc1ccc(-c2nnc(SCC(=O)Nc3ccc(Br)c(C)c3C)o2)cc1,x,x,x,n,x,x,x,x
Cc1cc(S(=O)(=O)NCC(=O)O)ccc1Cl,x,x,x,n,x,x,x,x
COc1ccc(-c2ccc([C@H]3[C@@H](C#N)N(C(=O)NC(C)C)[C@H]3CO)cc2)cc1,n,n,98,x,105,109,n,34
C[C@@H]1CN([C@@H](C)CO)C(=O)Cc2cc(NS(=O)(=O)c3ccc(Cl)cc3)ccc2O[C@H]1CN(C)Cc1ccc(Cl)c(Cl)c1,n,n,u,n,n,n,41.5,104.3
O=C(CCCCCCC(=O)Nc1ccccc1O)N/N=C/c1cc(O)ccc1Br,x,x,x,n,x,x,x,x
O=C(C[C@H]1CC[C@H]2[C@@H](COC[C@@H](O)CN2Cc2ccc(Oc3ccccc3)cc2)O1)N1CCN(c2ccccc2)CC1,n,n,127,x,101,n,n,104
CN1c2ccc(C#Cc3cccnc3)cc2[C@@H]2[C@@H](CCN2C(=O)C2CCCC2)[C@H]1CO,n,n,x,x,x,x,x,x
Cc1nc(SC(C(=O)c2ccccc2)c2ccccc2)nc2c1CCCC2 (stereo unspecified),x,x,x,n,x,x,x,x
C[C@@H]1CN([C@@H](C)CO)C(=O)c2cc(C3=CCCCC3)cnc2O[C@H]1CN(C)C(=O)Cc1ccncc1,n,n,x,x,x,x,x,x
CC(C)(O)C#Cc1ccc([C@H]2[C@@H](CO)N3CCCCN(C(=O)c4cccc(F)c4)C[C@@H]23)cc1,n,n,102.6,x,104.6,n,n,n
CO[C@H](CN(C)S(=O)(=O)c1ccc(Cl)cc1)[C@H](C)CN(Cc1ccccc1Cl)[C@H](C)CO,n,n,106,n,111,n,n,107
Cc1ccccc1S(=O)(=O)N1CCCCN2[C@@H](CO)[C@H](c3ccc(-c4cccnc4)cc3)[C@@H]2C1,n,u,102,x,102,n,n,38
O=C(/C=C/CCc1ccccc1)CCc1ccccc1,x,x,x,n,x,x,x,x
Cc1ccc(SCc2[nH]n(-c3nc4ccccc4s3)c(=O)c2C=NCc2ccco2)cc1,x,x,x,n,x,x,x,x
SMILES,Pf Dd2 inh,KDM4C inh,T cruzi growth-1,IDH1 mut inh,T cruzi growth-2,T cruzi growth-3,NIH3T3 tox,NIH3T3 tox 2
CC(=O)N(C)C[C@@H]1[C@@H](c2ccc(C3=CCCC3)cc2)[C@@H](CO)N1CC1CC1,n,n,n,x,x,x,x,x
COc1cccc(CN2CC3(CN(CC4CC4)C3)c3c([nH]c4cc(OC)ccc34)[C@@H]2CO)c1,n,n,x,x,x,x,x,x
CCC(=O)Nc1ccc2c(c1)OC[C@H](C)N(C(=O)c1ccc(F)cc1)C[C@@H](C)[C@@H](OC)CN(C)C2=O,n,n,104.5,n,n,n,n,n
Cc1cccc(-c2ccc([C@@H]3[C@@H](CO)N4CCCCN(S(=O)(=O)c5cn(C)cn5)C[C@@H]34)cc2)c1,n,n,u,x,n,n,n,82
CC(C)NC(=O)N1CCCCN2[C@H](CO)[C@H](c3ccc(C#Cc4ccccc4F)cc3)[C@H]2C1,n,n,109,x,104,107,n,103
O=C(CSC1CC(=O)N(c2ccc(OC(F)(F)F)cc2)C1=O)Nc1ccc(Cl)cc1 (stereo unspecified),x,x,x,n,x,x,x,x
COc1cccc(-c2ccc([C@H]3[C@H]4CN(C(=O)c5ccc6c(c5)OCO6)CCCCN4[C@H]3CO)cc2)c1,n,n,n,x,x,x,x,x
C[C@@H]1CN([C@H](C)CO)C(=O)c2cc(NC(=O)Cc3ccccc3)ccc2O[C@@H](C)CCCCO[C@H]1CN(C)C(=O)Nc1ccc2c(c1)OCO2,n,n,n,n,x,x,x,x
Cc1ccc(-n2c(C)nnc2SCC(=O)Nc2cc(Cl)ccc2C)cc1,x,x,x,n,x,x,x,x
CC(C)C#Cc1ccc2c(c1)O[C@@H](CN(C)CC1CCCC1)[C@H](C)CN([C@H](C)CO)S2(=O)=O,n,n,92.0,n,104.5,98.1,54.8,104.5
CC(C)(O)C#Cc1ccc([C@@H]2[C@@H](CO)N3CCCCN(C(=O)c4cccc(F)c4)C[C@@H]23)cc1,n,n,113.3,x,n,n,n,n
C[C@@H]1CN([C@@H](C)CO)C(=O)c2cccc(NS(=O)(=O)c3ccc(F)cc3)c2O[C@H]1CN(C)Cc1ccc(C(=O)Nc2ccccc2N)cc1,n,n,x,n,x,x,x,x
Cc1cccc(-c2ccc([C@@H]3[C@H](CO)N4CCCCN(C(=O)c5cccnc5)C[C@@H]34)cc2)c1,n,n,105.1,x,n,n,n,35.5
C[C@@H]1CN([C@H](C)CO)C(=O)c2cc(/C=C/c3ccccc3)cnc2O[C@@H]1CN(C)Cc1ccc2c(c1)OCO2,n,n,86,n,109,n,n,102

# Compound activity deposited in PubChem BioAssay by Broad Institute.
